Laboratory results as given in article PMC6699892 (Inorganic chemistry, 2019).

Test: Lipophilicity, modified shake flask octanol-water partition
Format: physicochemical
Conditions: chloride salts, 50 µM, 1-octanol/water, room temperature
How it was run: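 1-Octanol and water were mutually pre-saturated by shaking for 24 h at room temperature. Test compound at 50 µM in water-saturated octanol was mixed with an equal volume of octanol-saturated water, hand-shaken 200 times and centrifuged (11,000 rpm, 2 min). Each layer was quantified by absorbance against standard curves.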

Octanol-water partition coefficient (log Po/w): < −3
Compound: [Cl][Ru][Cl].c1ccc(-c2ccccn2)nc1.c1ccc(-c2ccccn2)nc1.c1ccc(-c2ccccn2)nc1 [[Ru(bpy)3]Cl2, reference compound]
